Laboratory results as given in ChEMBL document CHEMBL3045103, “Antimicrobial and antiurease activities of newly synthesized morpholine derivatives containing an azole nucleus” (Med Chem Res, 2013).
Active and inactive are the calls of the source.

Columns and labels:
Assay type in all cases: functional
Enterococcus faecalis = assay: Antibacterial activity against Enterococcus faecalis ATCC 29212 after 18 to 24 hr by double microdilution method
Procedure, shortened: (§1)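 Compounds dissolved in […] as 20.000 μg/mL stock solutions. Tested quantitatively by double microdilution in Mueller–Hinton broth at pH 7.3, with plates incubated 18–24 h at 35 °C. Read-out is the minimal inhibition concentration (MIC) in μg/mL.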

Bacillus cereus = assay: Antibacterial activity against Bacillus cereus 702 Roma after 18 to 24 hr by double microdilution method; procedure, shortened: as §1
Staphylococcus aureus = assay: Antibacterial activity against Staphylococcus aureus ATCC 25923 after 18 to 24 hr by double microdilution method; procedure, shortened: as §1
[1] = tested on: Yersinia pseudotuberculosis; assay: Antibacterial activity against Yersinia pseudotuberculosis ATCC 911 after 18 to 24 hr by double microdilution method; procedure, shortened: as §1
[2] = tested on: Mycolicibacterium smegmatis; assay: Antibacterial activity against Mycobacterium smegmatis ATCC 607 after 48 to 72 hr by double microdilution method
Procedure, shortened: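 Compounds dissolved in hexane as 20.000 μg/mL stock solutions. MIC (μg/mL) determined quantitatively by double microdilution, using Brain Heart Infusion broth as the growth medium for M. smegmatis.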

Pseudomonas aeruginosa = assay: Antibacterial activity against Pseudomonas aeruginosa ATCC 43288 after 18 to 24 hr by double microdilution method
Procedure, shortened: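 Double microdilution in Mueller–Hinton broth, pH 7.3; plates incubated 18–24 h at 35 °C; MIC (μg/mL) determined. Compounds dissolved in hexane as 20.000 μg/mL stock.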

Measured: MIC

Sc1nnc(CNc2ccc(N3CCOCC3)nc2)o1
inactive: Enterococcus faecalis | Bacillus cereus | Staphylococcus aureus | [1] | [2] | Pseudomonas aeruginosa

CCOC(=O)CNc1ccc(N2CCOCC2)nc1
inactive: Enterococcus faecalis | Bacillus cereus | Staphylococcus aureus | [1] | Pseudomonas aeruginosa

NNC(=O)CNc1ccc(N2CCOCC2)nc1
inactive: Enterococcus faecalis | Bacillus cereus | Staphylococcus aureus | [1] | Pseudomonas aeruginosa

Sc1nnc(CNc2ccc(N3CCOCC3)nc2)n1-c1ccccc1
inactive: Enterococcus faecalis | Bacillus cereus | Staphylococcus aureus | [1] | Pseudomonas aeruginosa

O=C(CNc1ccc(N2CCOCC2)nc1)N/N=C/c1ccc(Br)cc1
inactive: Enterococcus faecalis | Bacillus cereus | Staphylococcus aureus | [1] | Pseudomonas aeruginosa

O=C(CNc1ccc(N2CCOCC2)nc1)N/N=C1\SCC(=O)N1c1ccccc1
inactive: Enterococcus faecalis | Bacillus cereus | Staphylococcus aureus | [1] | [2] | Pseudomonas aeruginosa

O=C(CNc1ccc(N2CCOCC2)nc1)N/N=C/C=C/c1ccccc1
inactive: Enterococcus faecalis | Bacillus cereus | Staphylococcus aureus | [1] | [2] | Pseudomonas aeruginosa

O=C(CNc1ccc(N2CCOCC2)nc1)N/N=c1\sc(-c2ccc(Cl)cc2)cn1-c1ccccc1
inactive: Enterococcus faecalis | Bacillus cereus | Staphylococcus aureus | [1] | [2] | Pseudomonas aeruginosa

O=C(CNc1ccc(N2CCOCC2)nc1)NNC(=S)Nc1ccccc1
inactive: Enterococcus faecalis | Bacillus cereus | Staphylococcus aureus | [1] | Pseudomonas aeruginosa
